Measurements published in ChEMBL document CHEMBL3108754, “Herbicidin congeners, undecose nucleosides from an organic extract of Streptomyces sp. L-9-10” (J Nat Prod, 2014).
Active and inactive are the calls of the source. The calls are words filed in the database; no cut-off is given here.

How the values were obtained:
MCF7 = assay: Cytotoxicity against human MCF7 cells; format: functional, cell-based
[1] = molecular target: Nitric oxide synthase, inducible (Homo sapiens) (UniProt P35228); assay: Inhibition of iNOS (unknown origin)
Chain of Nitric oxide synthase, inducible (Homo sapiens) (P35228 whole entry): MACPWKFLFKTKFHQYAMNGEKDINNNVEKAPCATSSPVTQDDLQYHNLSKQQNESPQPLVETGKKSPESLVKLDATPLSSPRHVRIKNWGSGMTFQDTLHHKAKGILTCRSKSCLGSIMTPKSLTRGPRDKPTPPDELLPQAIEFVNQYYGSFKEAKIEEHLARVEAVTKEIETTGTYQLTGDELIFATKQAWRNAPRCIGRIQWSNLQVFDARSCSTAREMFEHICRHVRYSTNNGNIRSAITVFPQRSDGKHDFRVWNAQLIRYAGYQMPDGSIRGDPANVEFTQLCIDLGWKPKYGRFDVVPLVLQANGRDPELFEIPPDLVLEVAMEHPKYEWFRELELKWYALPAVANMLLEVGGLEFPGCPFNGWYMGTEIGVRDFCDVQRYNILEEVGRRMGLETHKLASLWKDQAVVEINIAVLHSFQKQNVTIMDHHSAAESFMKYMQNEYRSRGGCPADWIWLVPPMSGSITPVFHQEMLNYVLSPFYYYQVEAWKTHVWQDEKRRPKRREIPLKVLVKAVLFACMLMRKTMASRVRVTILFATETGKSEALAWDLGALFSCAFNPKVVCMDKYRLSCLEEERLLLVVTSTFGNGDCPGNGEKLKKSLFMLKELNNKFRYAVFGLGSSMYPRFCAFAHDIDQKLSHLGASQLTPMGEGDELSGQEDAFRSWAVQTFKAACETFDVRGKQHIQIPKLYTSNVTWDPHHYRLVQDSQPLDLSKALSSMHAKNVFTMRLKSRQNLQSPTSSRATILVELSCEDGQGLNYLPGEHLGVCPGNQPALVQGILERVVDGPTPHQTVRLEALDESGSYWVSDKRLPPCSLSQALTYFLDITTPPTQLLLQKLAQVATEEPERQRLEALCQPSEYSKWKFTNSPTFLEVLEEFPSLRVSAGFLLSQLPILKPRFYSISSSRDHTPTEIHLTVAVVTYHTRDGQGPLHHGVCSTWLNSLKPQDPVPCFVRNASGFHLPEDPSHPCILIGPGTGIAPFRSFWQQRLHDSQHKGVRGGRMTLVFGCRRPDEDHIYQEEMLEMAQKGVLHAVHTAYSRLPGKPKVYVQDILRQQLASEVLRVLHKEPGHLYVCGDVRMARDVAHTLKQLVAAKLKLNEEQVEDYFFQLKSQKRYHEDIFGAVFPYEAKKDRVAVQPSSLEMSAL

[2] = tested on: Radical scavenging activity; assay: Antioxidant activity assessed as DPPH radical scavenging activity; format: functional
HEK293 [3] = assay: Cytotoxicity against HEK293 cells; format: cell-based; details: Homo sapiens
Procedure, shortened: (§1)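 HEK293 reporter cells were tested under the NF-κB assay conditions: TNF-α activation at 2 ng/mL and 6 h exposure to compounds. Values are cytotoxic IC50 or % survival at 50 μM.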

[4] = Inhibition of TNF-alpha-induced NF-kappaB activity in HEK293 cells after 6 hrs by luciferase reporter gene assay; format: cell-based; details: Homo sapiens, HEK293, 6 h
Procedure, shortened: (§2)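 Stable NF-κB luciferase reporter HEK293 cells were seeded at 20×10^3 cells/well in DMEM with 10% FBS, penicillin/streptomycin and 2 mM L-glutamine, grown 48 h, then given fresh medium and compounds. Cells were activated with human recombinant TNF-α at 2 ng/mL (0.14 nM) for 6 h, washed, lysed, and read by luciferase luminescence. Values are IC50 for inhibiting TNF-induced activity, or % inhibition at 50 μM.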

HEK293 [5] = assay: Inhibition of TNF-alpha-induced NF-kappaB activity in HEK293 cells assessed as cell survival at 50 uM after 6 hrs by luciferase reporter gene assay; format: cell-based; details: Homo sapiens; procedure, shortened: as §1
HEK293 [6] = assay: Inhibition of TNF-alpha-induced NF-kappaB activity in HEK293 cells at 50 uM after 6 hrs by luciferase reporter gene assay; format: cell-based; details: Homo sapiens; procedure, shortened: as §2
Streptomyces = assay: Antimicrobial activity against Streptomyces 85E at 80 ug/disk after 30 hrs by hyphae formation inhibition assay; format: functional, organism-based
NF-kappaB = assay: Selectivity ratio of IC50 for HEK293 cells to IC50 for NF-kappaB activity in HEK293 cells; format: ADME, cell-based; details: human, read-out: Ratio IC50
Procedure, shortened: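 HEK293 (Panomic) cells stably carrying an NF-κB luciferase reporter, grown in DMEM with 10% FBS, penicillin/streptomycin and 2 mM L-glutamine, seeded at 20×10^3 per well, then left 48 h. Medium renewed, cells given a range of compound concentrations plus TNF-α at 2 ng/mL (0.14 nM) for 6 h. Lysates read by luciferase luminescence. Cytotoxicity IC50 run under the same conditions.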

Row | Compound | Activity (MCF7) | inhibition [1] | Activity [2] | IC50 (HEK293 [3]) | IC50 [4] | cell survival (HEK293 [5]) | inhibition (HEK293 [6]) | Activity (Streptomyces) | selectivity ratio (NF-kappaB)
1 | COC(=O)[C@H]1O[C@@H]2C[C@H]3O[C@@H](n4cnc5c(N)ncnc54)[C@H](OC)[C@H]3O[C@@]2(O)[C@H](O)[C@@H]1O | inactive | inactive | inactive | 43.7 µM | 3200 nM | 53% | 92.2% | inactive | 
2 | Cc1ccc(S(=O)(=O)N[C@@H](Cc2ccccc2)C(=O)CCl)cc1 [TPCK] |  |  |  | 11.1 µM | 3800 nM |  |  |  | 2
3 | Cc1ccc(S(=O)(=O)/C=C/C#N)cc1 |  |  |  | 3.8 µM | 2000 nM |  |  |  | 2
4 | C/C=C(\C)C(=O)O[C@H]1[C@H](O)[C@@H](C(=O)OC)O[C@@H]2C[C@H]3O[C@@H](n4cnc5c(N)ncnc54)[C@H](O)[C@H]3O[C@]21O | inactive | inactive | inactive | 2.2 µM | 4900 nM | 42.3% | 92.4% | inactive | 
5 | C/C=C(\C)C(=O)O[C@H]1[C@H](O)[C@@H](C(=O)OC)O[C@@H]2C[C@H]3O[C@@H](n4cnc5c(N)ncnc54)[C@H](OC)[C@H]3O[C@]21O | inactive | inactive | inactive | 2.3 µM | 500 nM | 59.8% | 83.4% | inactive | 
6 | COC(=O)[C@H]1O[C@@H]2C[C@H]3O[C@@H](n4cnc5c(N)ncnc54)[C@H](OC)[C@H]3O[C@@]2(O)[C@@H](O)[C@@H]1O | inactive | inactive | inactive | > 50 µM | 2900 nM | 95.6% | 94.2% | inactive | 
7 | C/C=C(\CO)C(=O)O[C@H]1[C@H](O)[C@@H](C(=O)OC)O[C@@H]2C[C@H]3O[C@@H](n4cnc5c(N)ncnc54)[C@H](OC)[C@H]3O[C@]21O | inactive | inactive | inactive | 2.7 µM | 1800 nM | 45.8% | 80.9% | inactive | 
8 | COC(=O)[C@@H]1CC(O)(O)[C@]2(O)O[C@@H]3[C@@H](OC)[C@H](n4cnc5c(N)ncnc54)O[C@@H]3C[C@H]2O1 | inactive | inactive | inactive | 13.7 µM | 2400 nM | 45.1% | 96.2% | inactive | 
